Measured values reported in ChEMBL document CHEMBL3244095, “Synthesis and antitumor activity of 5-azacytosine arabinoside” (J Med Chem, 1979).

Legend:
[1] = tested on: Mus musculus; test: Toxicity in CDF1 mouse assessed as change in body weight at 12.5 mg/kg, ip measured on day 5 relative to control; format: organism-based; parameters: dose 12.5 mg/kg, route intraperitoneal; conditions: in vivo
Method in brief: (§1)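 CDF1 mice were implanted ip with 10^5 L1210 leukemia cells on day 0. Drug in 0.9% saline was given ip once daily on days 1–9 (nine injections) in a dose-response design. Body weight was compared with untreated tumor-bearing controls. The work was done as duplicate experiments.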

[2] = tested on: L1210; test: Antitumor activity in mouse L1210 cells allografted in CDF1 mouse assessed as increase in life span at 6.25 mg/kg, ip administered as qd for 9 days relative to control; format: functional; conditions: 216 h, route intraperitoneal
Method in brief: (§2)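 CDF1 mice inoculated ip with 10^5 L1210 leukemia cells on day 0; compounds in 0.9% saline given ip once daily days 1–9 (nine injections) across a dose-response range. Antitumor activity = mean increase in life span over untreated controls, expressed as % ILS; duplicate experiments, with drug-related deaths and weight loss monitored.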

[3] = tested on: L1210; test: Antitumor activity in mouse L1210 cells allografted in CDF1 mouse assessed as increase in life span at 0.78 mg/kg, ip administered as qd for 9 days relative to control; format: functional; conditions: 216 h, route intraperitoneal; method in brief: as §2
[4] = tested on: Mus musculus; test: Toxicity in CDF1 mouse assessed as change in body weight at 3.12 mg/kg, ip measured on day 5 relative to control; format: organism-based; parameters: dose 3.12 mg/kg, route intraperitoneal; conditions: in vivo; method in brief: as §1
[5] = tested on: Mus musculus; test: Toxicity in CDF1 mouse assessed as change in body weight at 1.56 mg/kg, ip measured on day 5 relative to control; format: organism-based; parameters: dose 1.56 mg/kg, route intraperitoneal; conditions: in vivo; method in brief: as §1
[6] = Drug degradation in water solution at 25 degC after 5.5 hrs by reverse phase liquid chromatography; format: physicochemical; conditions: read-out: Drug degradation
Method in brief: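 Parent held at 25 °C and sampled over time. Its disappearance was fitted to a first-order rate equation, and the fraction lost was taken at 5.5 h from that fit.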

[7] = tested on: Mus musculus; test: Toxicity in CDF1 mouse assessed as change in body weight at 0.78 mg/kg, ip measured on day 5 relative to control; format: organism-based; parameters: dose 0.78 mg/kg, route intraperitoneal; conditions: in vivo; method in brief: as §1
[8] = tested on: L1210; test: Antitumor activity in mouse L1210 cells allografted in CDF1 mouse assessed as increase in life span at 3.12 mg/kg, ip administered as qd for 9 days relative to control; format: functional; conditions: 216 h, route intraperitoneal; method in brief: as §2
[9] = tested on: Mus musculus; test: Toxicity in CDF1 mouse assessed as change in body weight at 6.25 mg/kg, ip measured on day 5 relative to control; format: organism-based; parameters: dose 6.25 mg/kg, route intraperitoneal; conditions: in vivo; method in brief: as §1
[10] = tested on: L1210; test: Antitumor activity in mouse L1210 cells allografted in CDF1 mouse assessed as increase in life span at 1.56 mg/kg, ip administered as qd for 9 days relative to control; format: functional; conditions: 216 h, route intraperitoneal; method in brief: as §2
[11] = tested on: L1210; test: Antitumor activity in mouse L1210 cells allografted in CDF1 mouse assessed as increase in life span at 10 mg/kg, ip administered as qd for 9 days relative to control; format: functional; conditions: 216 h, route intraperitoneal; method in brief: as §2
[12] = tested on: Mus musculus; test: Toxicity in CDF1 mouse assessed as change in body weight at 50 mg/kg, ip measured on day 5 relative to control; format: organism-based; parameters: dose 50 mg/kg, route intraperitoneal; conditions: in vivo; method in brief: as §1
[13] = tested on: Mus musculus; test: Toxicity in CDF1 mouse assessed as change in body weight at 40 mg/kg, ip measured on day 5 relative to control; format: organism-based; parameters: dose 40 mg/kg, route intraperitoneal; conditions: in vivo; method in brief: as §1
[14] = tested on: L1210; test: Antitumor activity in mouse L1210 cells allografted in CDF1 mouse assessed as increase in life span at 80 mg/kg, ip administered as qd for 9 days relative to control; format: functional; conditions: 216 h, route intraperitoneal; method in brief: as §2
[15] = tested on: L1210; test: Antitumor activity in mouse L1210 cells allografted in CDF1 mouse assessed as increase in life span at 25 mg/kg, ip administered as qd for 9 days relative to control; format: functional; conditions: 216 h, route intraperitoneal; method in brief: as §2
[16] = tested on: Mus musculus; test: Toxicity in CDF1 mouse assessed as change in body weight at 10 mg/kg, ip measured on day 5 relative to control; format: organism-based; parameters: dose 10 mg/kg, route intraperitoneal; conditions: in vivo; method in brief: as §1
[17] = tested on: Mus musculus; test: Toxicity in CDF1 mouse assessed as change in body weight at 20 mg/kg, ip measured on day 5 relative to control; format: organism-based; parameters: dose 20 mg/kg, route intraperitoneal; conditions: in vivo; method in brief: as §1
[18] = tested on: L1210; test: Antitumor activity in mouse L1210 cells allografted in CDF1 mouse assessed as increase in life span at 40 mg/kg, ip administered as qd for 9 days relative to control; format: functional; conditions: 216 h, route intraperitoneal; method in brief: as §2
[19] = Half life of the compound; format: physicochemical
[20] = tested on: Mus musculus; test: Toxicity in CDF1 mouse assessed as change in body weight at 80 mg/kg, ip measured on day 5 relative to control; format: organism-based; parameters: dose 80 mg/kg, route intraperitoneal; conditions: in vivo; method in brief: as §1
[21] = tested on: L1210; test: Antitumor activity in mouse L1210 cells allografted in CDF1 mouse assessed as increase in life span at 5 mg/kg, ip administered as qd for 9 days relative to control; format: functional; conditions: 216 h, route intraperitoneal; method in brief: as §2
[22] = tested on: Mus musculus; test: Toxicity in CDF1 mouse assessed as change in body weight at 5 mg/kg, ip measured on day 5 relative to control; format: organism-based; parameters: dose 5 mg/kg, route intraperitoneal; conditions: in vivo; method in brief: as §1
[23] = tested on: Mus musculus; test: Toxicity in CDF1 mouse assessed as change in body weight at 100 mg/kg, ip measured on day 5 relative to control; format: organism-based; parameters: dose 100 mg/kg, route intraperitoneal; conditions: in vivo; method in brief: as §1
[24] = tested on: L1210; test: Antitumor activity in mouse L1210 cells allografted in CDF1 mouse assessed as increase in life span at 20 mg/kg, ip administered as qd for 9 days relative to control; format: functional; conditions: 216 h, route intraperitoneal; method in brief: as §2
[25] = tested on: Mus musculus; test: Toxicity in CDF1 mouse assessed as change in body weight at 200 mg/kg, ip measured on day 5 relative to control; format: organism-based; parameters: dose 200 mg/kg, route intraperitoneal; conditions: in vivo; method in brief: as §1
[26] = tested on: Mus musculus; test: Toxicity in CDF1 mouse assessed as change in body weight at 25 mg/kg, ip measured on day 5 relative to control; format: organism-based; parameters: dose 25 mg/kg, route intraperitoneal; conditions: in vivo; method in brief: as §1
[27] = tested on: L1210; test: Antitumor activity in mouse L1210 cells allografted in CDF1 mouse assessed as increase in life span at 12.5 mg/kg, ip administered as qd for 9 days relative to control; format: functional; conditions: 216 h, route intraperitoneal; method in brief: as §2
[28] = tested on: L1210; test: Antitumor activity in mouse L1210 cells allografted in CDF1 mouse assessed as increase in life span at 200 mg/kg, ip administered as qd for 9 days relative to control; format: functional; conditions: 216 h, route intraperitoneal; method in brief: as §2
[29] = Drug degradation in water solution at 25 degC after 4 hrs by reverse phase liquid chromatography; format: physicochemical; conditions: read-out: Drug degradation
Method in brief: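 Nucleoside in water solution held at 25 °C; the loss of parent compound over time was measured by LC analysis. Degradation was read at 4 h.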

[30] = tested on: L1210; test: Antitumor activity in mouse L1210 cells allografted in CDF1 mouse assessed as increase in life span at 50 mg/kg, ip administered as qd for 9 days relative to control; format: functional; conditions: 216 h, route intraperitoneal; method in brief: as §2
[31] = tested on: L1210; test: Antitumor activity in mouse L1210 cells allografted in CDF1 mouse assessed as increase in life span at 100 mg/kg, ip administered as qd for 9 days relative to control; format: functional; conditions: 216 h, route intraperitoneal; method in brief: as §2

Row | SMILES | Activity [1] | ILS at 6.25 mg/kg [2] | ILS at 0.78 mg/kg [3] | Activity [4] | Activity [5] | Activity [7] | ILS at 3.12 mg/kg [8] | Activity [9] | ILS at 1.56 mg/kg [10] | Activity [12] | ILS at 25 mg/kg [15] | Activity [23] | Activity [25] | Activity [26] | ILS at 12.5 mg/kg [27] | further results
1 | Nc1ncn([C@@H]2O[C@H](CO)[C@@H](O)[C@H]2O)c(=O)n1 [AZACITIDINE] | Toxic | 1% | 26% | -5.3 g | -1.3 g | -2 g | 33% | -6.1 g | 66% |  |  |  |  |  |  | degraded at 5.5 h [6]: 15%
2 | Nc1ccn([C@@H]2O[C@H](CO)[C@@H](O)[C@@H]2O)c(=O)n1 [CYTARABINE] | -0.4 g | 34% |  | 0.3 g |  |  | 28% | 0.3 g |  | -1.8 g | 121% | Non-toxic | Non-toxic | 0 g | 91% | ILS at 10 mg/kg [11]: 84%; Activity [13]: -1 g; ILS at 80 mg/kg [14]: 92%; Activity [16]: -0.2 g; Activity [17]: -0.3 g; ILS at 40 mg/kg [18]: 123%; half-life [19]: 34 h; Activity [20]: -1.8 g; ILS at 5 mg/kg [21]: 47%; Activity [22]: 0.4 g; ILS at 20 mg/kg [24]: 127%
3 | Nc1ncn([C@@H]2O[C@H](CO)[C@@H](O)[C@@H]2O)c(=O)n1 [FAZARABINE] | -3.7 g | 41% | 39% | -3.3 g | -1.3 g | -1.2 g | 28% | -2.5 g | 66% | -3.3 g | 58% | -4 g | -2.8 g | -4 g | 58% | ILS at 200 mg/kg [28]: 19%; degraded at 4 h [29]: 15%; ILS at 50 mg/kg [30]: 92%; ILS at 100 mg/kg [31]: 80%
